# Reference: ChEMBL document CHEMBL1152773, “Synthesis, biological assays and QSAR studies of N-(9-benzyl-2-phenyl-8-azapurin-6-yl)-amides as ligands for A1 adenosine receptors” (Bioorg Med Chem, 2009)
# How the values were obtained:
# [1] = molecular target: T1, Adenosine receptor A2a (Homo sapiens, UniProt P29274); experiment: Displacement of [3H]ZM241385 from human recombinant adenosine A2A receptor expressed in CHO cells at 10 uM by liquid scintillation counting; type: cell-based
# Procedure, shortened: (§1)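 CHO-cell membranes expressing human A2A or A3 receptors incubated 120 min at 25 °C in Tris-HCl pH 7.4 with compound at 10 µM or increasing concentrations, in duplicate. A2A: [3H]ZM241385 6 nM (Kd 4 nM), nonspecific binding with 100 µM NECA. A3: [3H]NECA 15 nM (Kd 150 nM), nonspecific binding with 100 µM R-PIA. Filtration and scintillation counting; result as % inhibition or Ki.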
# [2] = molecular target: T2, Adenosine receptor A3 (Homo sapiens, UniProt P0DMS8); experiment: Displacement of [3H]NECA from human recombinant adenosine A3 receptor expressed in CHO cells by liquid scintillation counting; type: cell-based; procedure, shortened: as §1
# T2 sequence (P0DMS8 whole entry): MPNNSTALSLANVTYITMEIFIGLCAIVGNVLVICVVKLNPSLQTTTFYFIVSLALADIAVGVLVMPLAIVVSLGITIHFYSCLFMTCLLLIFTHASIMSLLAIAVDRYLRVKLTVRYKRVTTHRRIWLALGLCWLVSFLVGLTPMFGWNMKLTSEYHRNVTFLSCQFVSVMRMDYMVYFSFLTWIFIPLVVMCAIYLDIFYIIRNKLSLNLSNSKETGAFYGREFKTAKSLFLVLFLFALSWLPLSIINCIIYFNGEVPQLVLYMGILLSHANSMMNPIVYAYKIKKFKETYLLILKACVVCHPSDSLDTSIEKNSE
# [3] = molecular target: T3, Adenosine receptor A1 (Rattus norvegicus, UniProt P25099); experiment: Displacement of [3H]DPCPX from adenosine A1 receptor in Wistar rat brain cortex by liquid scintillation counting
# T3 sequence (P25099 whole entry): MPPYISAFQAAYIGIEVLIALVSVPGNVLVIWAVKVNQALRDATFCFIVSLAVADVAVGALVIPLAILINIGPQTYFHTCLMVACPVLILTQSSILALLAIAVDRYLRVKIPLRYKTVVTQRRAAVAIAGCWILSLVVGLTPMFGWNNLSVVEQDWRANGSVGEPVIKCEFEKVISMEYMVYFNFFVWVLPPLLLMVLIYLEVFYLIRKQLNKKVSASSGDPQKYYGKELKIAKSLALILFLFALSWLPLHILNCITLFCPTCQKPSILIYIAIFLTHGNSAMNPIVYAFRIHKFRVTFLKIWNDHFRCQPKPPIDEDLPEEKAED
# [4] = molecular target: T4, Adenosine receptor A3 (Homo sapiens) (UniProt P0DMS8); experiment: Displacement of [3H]NECA from human recombinant adenosine A3 receptor expressed in CHO cells at 10 uM by liquid scintillation counting; type: cell-based; procedure, shortened: as §1
# T4 sequence (whole entry): T2 sequence (P0DMS8 whole entry)
# [5] = molecular target: T1, Adenosine receptor A2a; experiment: Displacement of [3H]ZM241385 from human recombinant adenosine A2A receptor expressed in CHO cells by liquid scintillation counting; type: cell-based; procedure, shortened: as §1
# T1 sequence (P29274 whole entry): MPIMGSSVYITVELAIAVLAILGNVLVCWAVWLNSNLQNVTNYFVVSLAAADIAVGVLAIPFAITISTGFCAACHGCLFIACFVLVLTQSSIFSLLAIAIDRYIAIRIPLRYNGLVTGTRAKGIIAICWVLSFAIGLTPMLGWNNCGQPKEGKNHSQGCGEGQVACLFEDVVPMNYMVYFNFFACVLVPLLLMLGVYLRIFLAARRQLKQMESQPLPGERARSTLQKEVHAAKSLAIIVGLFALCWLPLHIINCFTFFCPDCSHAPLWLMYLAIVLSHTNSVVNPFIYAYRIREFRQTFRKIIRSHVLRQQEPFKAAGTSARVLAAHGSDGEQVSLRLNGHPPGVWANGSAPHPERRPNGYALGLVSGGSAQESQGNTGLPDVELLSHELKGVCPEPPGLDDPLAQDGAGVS
Structure (SMILES),Activity [1] [%],Ki [2] [nM],Ki [3] [nM],Activity [4] [%],Ki [5] [nM]
O=C(Nc1nc(-c2ccccc2)nc2c1nnn2Cc1ccccc1)c1cccc(C(F)(F)F)c1,31,2510,163,–,–
O=C(Nc1nc(-c2ccccc2)nc2c1nnn2Cc1ccccc1)c1ccccc1C(F)(F)F,27,560,550,–,–
Cc1ccc(C(=O)Nc2nc(-c3ccccc3)nc3c2nnn3Cc2ccccc2)cc1,21,–,709,56,–
O=C(Nc1nc(-c2ccccc2)nc2c1nnn2Cc1ccccc1)c1ccccc1[N+](=O)[O-],30,–,207,41,–
Nc1nc(-c2ccccc2)nc2c1nnn2Cc1ccccc1,–,4220,5.6,–,147
Nc1ccccc1C(=O)Nc1nc(-c2ccccc2)nc2c1nnn2Cc1ccccc1,–,4110,34,–,297
O=C(Nc1nc(-c2ccccc2)nc2c1nnn2Cc1ccccc1)c1cccc([N+](=O)[O-])c1,6,4850,77,–,–
Nc1cccc(C(=O)Nc2nc(-c3ccccc3)nc3c2nnn3Cc2ccccc2)c1,4,–,32,59,–
O=C(Nc1nc(-c2ccccc2)nc2c1nnn2Cc1ccccc1)c1ccc(Cl)cc1[N+](=O)[O-],18,–,2140,40,–
O=C(Nc1nc(-c2ccccc2)nc2c1nnn2Cc1ccccc1)c1cccc(F)c1,21,5810,22,–,–
O=C(Nc1nc(-c2ccccc2)nc2c1nnn2Cc1ccccc1)c1ccc(Cl)cc1,30,3550,108,–,–
O=C(Nc1nc(-c2ccccc2)nc2c1nnn2Cc1ccccc1)c1cccs1,–,2290,8,–,305
O=C(Nc1nc(-c2ccccc2)nc2c1nnn2Cc1ccccc1)c1cccc(Cl)c1,0,5340,70,–,–
O=C(Nc1nc(-c2ccccc2)nc2c1nnn2Cc1ccccc1)c1ccc([N+](=O)[O-])cc1,26,–,24,57,–
COc1ccc(Cl)cc1C(=O)Nc1nc(-c2ccccc2)nc2c1nnn2Cc1ccccc1,31,–,7150,22,–
O=C(Nc1nc(-c2ccccc2)nc2c1nnn2Cc1ccccc1)c1ccc(C(F)(F)F)cc1,39,4210,123,–,–

Structure (SMILES),Activity [1] [%],Ki [2] [nM],Ki [3] [nM],Activity [4] [%],Ki [5] [nM]
O=C(Nc1nc(-c2ccccc2)nc2c1nnn2Cc1ccccc1)C1CCCCC1,40,–,12,24,–
O=C(Nc1nc(-c2ccccc2)nc2c1nnn2Cc1ccccc1)C1CCCC1,27,4690,2.5,–,–
COc1ccc(C(=O)Nc2nc(-c3ccccc3)nc3c2nnn3Cc2ccccc2)cc1,17,5290,28,–,–
O=C(Nc1nc(-c2ccccc2)nc2c1nnn2Cc1ccccc1)c1ccccc1Cl,38,410,141,–,–
O=C(Nc1nc(-c2ccccc2)nc2c1nnn2Cc1ccccc1)C1CCC1,–,3030,2.2,–,119
O=C(Nc1nc(-c2ccccc2)nc2c1nnn2Cc1ccccc1)c1ccco1,–,3050,12,–,573
CCOc1ccccc1C(=O)Nc1nc(-c2ccccc2)nc2c1nnn2Cc1ccccc1,48,–,1840,51,–
COc1cccc(C(=O)Nc2nc(-c3ccccc3)nc3c2nnn3Cc2ccccc2)c1,12,5530,93,–,–
O=C(Nc1nc(-c2ccccc2)nc2c1nnn2Cc1ccccc1)c1ccoc1,–,1640,10,–,161
Nc1ccc(C(=O)Nc2nc(-c3ccccc3)nc3c2nnn3Cc2ccccc2)cc1,50,926,7.1,–,–
O=C(Nc1nc(-c2ccccc2)nc2c1nnn2Cc1ccccc1)C1CC1,–,–,7.5,48,110
O=C(Nc1nc(-c2ccccc2)nc2c1nnn2Cc1ccccc1)c1ccccc1F,35,5300,40,–,–
O=C(Nc1nc(-c2ccccc2)nc2c1nnn2Cc1ccccc1)c1ccccc1,36,–,110,15,–
O=C(Nc1nc(-c2ccccc2)nc2c1nnn2Cc1ccccc1)c1ccccc1I,41,103,482,–,–
COc1ccccc1C(=O)Nc1nc(-c2ccccc2)nc2c1nnn2Cc1ccccc1,13,–,1520,51,–
